Screening data deposited in PubChem by The Scripps Research Institute Molecular Screening Center.
Only some compounds are listed: those with a hit (about 2.3% of all), similar ones and a draw of the others.
HTRA1 inhibitor: HTRA1 (human) protease inhibition. 340,000 tested, 0.5% active. inhibition, % at 5.96 µM. recombinant HTRA1, FP-rhodamine activity-based probe, fluorescence polarization. Q92743. AID 504803; in the data active = inhibition above about 36%;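 also: 0% = enzyme with DMSO and 100% = wells lacking enzyme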
Target sequence (Q92743 whole entry, looked up): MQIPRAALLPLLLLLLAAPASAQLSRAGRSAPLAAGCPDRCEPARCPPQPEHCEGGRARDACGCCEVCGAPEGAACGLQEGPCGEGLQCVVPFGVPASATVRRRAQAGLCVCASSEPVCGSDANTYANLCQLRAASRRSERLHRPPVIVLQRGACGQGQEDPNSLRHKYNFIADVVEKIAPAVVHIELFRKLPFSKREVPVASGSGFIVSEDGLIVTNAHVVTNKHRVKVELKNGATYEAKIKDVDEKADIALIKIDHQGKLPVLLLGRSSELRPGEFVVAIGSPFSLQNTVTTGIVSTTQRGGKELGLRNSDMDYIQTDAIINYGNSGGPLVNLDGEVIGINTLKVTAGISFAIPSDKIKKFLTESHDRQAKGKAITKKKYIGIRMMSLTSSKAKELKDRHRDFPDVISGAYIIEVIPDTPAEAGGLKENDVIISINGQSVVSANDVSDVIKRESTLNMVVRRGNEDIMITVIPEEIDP
pPAFAH FP inh: inhibitors of human plasma PAF acetylhydrolase (pPAFAH). Q13093. recombinant pPAFAH, FP-rhodamine probe fluorescence polarization. inhibition, % at 3.39 µM. 330,000 tested, 1.5% active. AID 463082;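 active = inhibition above the mean inhibition across the screen plus 3 SD, cut at about 25% in these data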;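 also: inhibitors block binding of the rhodamine activity-based probe so polarization drops; 0% = enzyme with DMSO and 100% = wells lacking pPAFAH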
mABHD4 FP: inhibitors of mouse ABHD4. Q8VD66. purified mABHD4, FP-Rh probe fluorescence polarization. inhibition, % at 8.92 µM. 370,000 tested, 0.54% active. AID 720543;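 active = inhibition exceeding the mean over every tested compound plus 3 SD, cut at about 30% in these data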;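 also: 0% = plate median of compound wells and 100% = S159A mutant with DMSO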
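Assay system: mABHD4 protein; medium: HEPES pH 7.0, NaCl, Pluronic buffer; dosing: 8.92 µM, single dose; schedule: 45 min + 60 min at 25 °C; signal: FP readout, ex 525 nm / em 598 nm; read-out: normalized percent inhibition of probe labeling; repeats: single replicate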
TCR-CD3 inh: inhibitors of human TCR-CD3 interaction; TAMRA-labeled TCR probe fluorescence, biochemical; inhibition, % at 9.4 µM; AID 651800; 360,000 tested, 0.37% active;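 also: recombinant mutant TCR 2C K166C tagged with TAMRA read by polarization; 0% = receptor in buffer alone and 100% = receptor with positive control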
SIAE inh: blocks human sialic acid acetylesterase. SIAE FP-Rh probe binding, fluorescence polarization. inhibition, % at 9.66 µM. 370,000 tested, 0.69% active. AID 1053197;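 active = inhibition above a cutoff: mean of compounds within the control limits plus 3 SD of those, cut at about 17% in these data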;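 also: 0% = plate median of compound wells and 100% = probe without SIAE protein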
BSA TAMRA ctr: interferes with TAMRA-BSA probe, flagging TCR-CD3 hits. shares compounds with TCR-CD3 inh. TAMRA-labeled BSA probe fluorescence counterscreen. inhibition, % at 9.4 µM. 1,200 tested, 10% active; in the data active = inhibition above about 23%;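 also: 0% = buffer low control and 100% = reference high control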
TCR-CD3 conf: TCR-CD3 interaction inhibition, confirmation | TAMRA-labeled TCR probe fluorescence binding assay | inhibition, % at 9.4 µM | shares compounds with TCR-CD3 inh | 1,200 tested, 48% active
* hit, by the source's call; · = no result shown. Rule as the data show it, unless noted: active = inhibition above about 19%; inactive = the rest.

SMILES	HTRA1 inhibitor	pPAFAH FP inh	mABHD4 FP	TCR-CD3 inh	SIAE inh	BSA TAMRA ctr	TCR-CD3 conf
O=S1(=O)N[C@H](Cc2ccccc2)COc2cccc(N3CCC[C@H]3CO)c21	·	·	1.2	0.2	7.1	·	·
NS(=O)(=O)c1cc(C(=O)NC2CCSc3ccccc32)ccc1Cl (stereo not drawn)	-177.8	-4.5	-36.0	40.1*	-43.1	-0.3	36.2*
CCN(CC)c1ccc(C(=O)c2ccccc2C(=O)O)c(O)c1	15.1	4.8	28.3	40.4*	10.9	56.0*	36.5*
O=C(NNC(=S)NCc1ccco1)c1ccc(Cl)s1	-0.8	6.3	13.4	7.6	5.0	·	·
CCCCNC(=O)C1(C(C)=O)CC(C(=O)OCC)=NO1 (stereo not drawn)	·	·	-2.1	·	-3.1	·	·
Cc1nnc(NC(=O)CSc2nnc(CC(=O)Nc3ccccc3F)n2C)s1	-2.4	-3.8	7.0	65.7*	-2.1	2.1	2.7
CCOC(=O)N(C)c1c(CC)nc2c(OCc3ccccc3OC)cccn12	·	·	2.5	-4.0	1.4	·	·
CCN(CC)C(=O)[C@H]1C[C@H](CC(=O)NC/C=C(\C)CCC=C(C)C)C(=O)N2CCc3c([nH]c4ccc(Cl)cc34)[C@]12C	-0.1	7.8	-2.5	-2.0	2.4	·	·
Cc1ccc(C(=O)NNC(=O)c2ccccc2O)cc1S(=O)(=O)N1CCCCC1	25.3	13.9	11.6	24.0*	1.2	-3.8	22.9*
COc1ccc(NS(=O)(=O)c2cc(C(=O)N3CCCCCC3)ccc2C)cc1	4.7	6.8	3.2	3.1	7.4	·	·
COc1ccc(-n2c(SCC(=O)Nc3cccc4ccccc34)nnc2-c2ccco2)cc1	·	·	-11.4	·	-1.7	·	·
O=C(NCc1ccccc1)C1(C(=O)C2CC2)CC(c2ccccc2C(F)(F)F)=NO1 (stereo not drawn)	·	·	0.8	·	-0.6	·	·
C/C(=N\NC(=O)c1ccc(N2CCCC2=O)cc1)c1ccccc1	-1.5	4.3	-1.4	0.3	-1.1	·	·
CC1(C)CC(=O)C2=C(C1)Nc1cc(Cl)ccc1S2	6.2	2.7	9.9	-0.5	5.3	·	·
C[C@@H]1ON(C)[C@H]2C[C@H]3c4[nH]c5c(-c6ccc7c(c6)OCO7)cccc5c4CCN3C(=O)[C@@H]12	·	·	-0.1	-1.7	-1.8	·	·
COC(=O)C1=CN(c2ccc(C(C)(C)C)cc2)C(N)=C(C#N)C1c1ccccc1F (stereo not drawn)	·	·	-6.5	-0.4	3.5	·	·
O=C(Nc1c(-c2ccc(F)cc2)nc2ncccn12)c1ccccc1	·	·	-3.2	·	1.2	·	·
CCc1ccc(N2CC(C(=O)N/N=C/c3cc([N+](=O)[O-])ccc3O)CC2=O)cc1 (stereo not drawn)	·	13.9	2.5	31.2*	-3.1	-8.9	26.3*
COc1ccc(S[C@]2(C(=O)N3CCN(C(C)=O)CC3)CC(=O)N(C(=O)/C=C/c3ccccc3)[C@@H]2c2ccc(OC)cc2)cc1	·	·	-4.3	·	0.4	·	·
COc1ccc(S[C@]2(C(=O)N3CCN(c4ncccn4)CC3)CC(=O)N(C(=O)CCc3ccccc3)[C@@H]2c2ccc(OC)cc2)cc1	·	·	-0.1	·	-2.1	·	·
COc1ccccc1C(=O)NNC(=S)NC(=O)c1ccco1	4.3	2.8	2.3	21.5*	6.1	-8.7	13.9
Cc1cc(S(=O)(=O)Nc2c(NC3CCCCC3)c3ccccc3oc2=O)ccc1F	-14.3	0.3	-2.8	19.1*	10.3	4.2	3.4
CC(=O)N(C)C1(c2nnnn2CCOC(=O)Nc2ccc(Cl)cc2)CCCCC1	4.4	-2.1	4.2	29.8*	-1.7	0.9	1.7
O=C(COC(=O)c1cc(-c2cccs2)nn1-c1ccccc1)Nc1cccc([N+](=O)[O-])c1	2.7	2.6	-6.3	26.0*	-2.7	2.8	0.8
O=C(/C=C/c1ccccc1)Nc1cccc(C(=O)NCCCCc2ccccc2)c1	-108.2	·	-92.6	44.5*	-150.5	7.2	15.9
SMILES	HTRA1 inhibitor	pPAFAH FP inh	mABHD4 FP	TCR-CD3 inh	SIAE inh	BSA TAMRA ctr	TCR-CD3 conf
CC(=O)c1nc(N2C(=O)CC(Cc3ccc(C)cc3)C2=O)sc1C (stereo not drawn)	-3.5	-8.7	-3.4	55.6*	-3.0	-2.3	3.6
COC(=O)C[C@@H]1C=C[C@@H](NS(=O)(=O)c2ccc(OC)cc2)[C@@H](CO)O1	·	·	-1.8	-4.5	2.5	·	·
Cc1oc2cc(O)ccc2c(=O)c1-c1nncn1-c1ccccc1	2.9	18.1	25.2	25.1*	4.0	27.0*	23.3*
CCn1c(C)nc2cc(C(=O)NNC(=S)NC(=O)c3ccccc3)ccc21	3.3	1.1	4.2	33.6*	1.5	-6.3	27.9*
CC(C)C(C(=O)NCc1ccccc1)N1CCN(C(=O)C2CCCO2)CC1 (stereo not drawn)	·	·	2.1	8.1	-5.2	·	·
COC(=O)CCN(C(=O)c1ccc(N2CCCCC2)c([N+](=O)[O-])c1)c1ccccn1	-2.3	2.6	6.6	77.4*	11.4	0.8	1.7
O=C(Cn1nc(Cc2cccnc2)c2ccccc2c1=O)Nc1cc(F)ccc1F	-0.1	1.1	0.8	3.9	3.5	·	·
O=C(NCCCl)NNC(=O)c1cc2ccccc2cc1O	10.0	2.5	0.1	19.0*	9.7	-4.0	16.4
O=C(CNC(=O)c1ccccc1)Sc1ccccc1	5.0	·	5.9	-1.3	0.9	·	·
Cc1cccc(C(=O)NNC(=O)c2c(O)c3ccccc3n(C)c2=O)c1	2.3	2.1	-0.9	14.7	-5.2	·	·
CCSc1cc(N2CCCC2)nc(-c2ccc(Cl)cc2)n1	-1.9	-6.3	4.9	1.1	3.6	·	·
Cc1cccc(C(=O)NNC(=O)c2c(-c3ccccc3Cl)noc2C)c1O	0.2	6.3	2.5	28.9*	0.6	-1.4	16.4
CCC(=O)NC(=S)NNC(=O)c1ccc(OC)cc1	-4.5	3.4	6.9	20.1*	4.2	-3.3	6.0
O=C(CN1C(=O)NC2(CCOc3ccccc32)C1=O)c1ccc(F)cc1 (stereo not drawn)	-4.4	5.4	-0.8	19.1*	0.1	-0.2	2.3
COC(=O)c1sccc1NC(=O)Nc1ccc(Cl)c(Cl)c1	-14.0	-0.5	-23.1	34.3*	-22.9	3.2	7.1
Nc1ccc([N+](=O)[O-])cc1C(=O)NNC(=O)c1ccco1	-4.7	-1.6	-2.9	27.4*	6.1	-10.9	32.2*
COc1ccc(C(=O)NNC(=O)c2cc3ccccc3cc2O)cc1	6.9	11.9	13.2	31.9*	3.8	-11.2	24.2*
COC(=O)[C@]12C[C@H](CC(=O)NCCCN3CCCC3=O)C(=O)N(Cc3ccc(Cl)cc3Cl)C1=C[C@H](C1CCCC1)O[C@@H]2C	·	·	-2.7	·	-9.0	·	·
CCCCNC(=O)C[C@H]1C[C@@]2(C(=O)OC)C(=C[C@H](COCc3ccccc3)O[C@@H]2C)N(Cc2cccc3ccccc23)C1=O	·	·	-9.0	·	1.0	·	·
Cn1c(=O)c(C(=O)NNC(=O)c2cccc(Cl)c2)c(O)c2ccccc21	0.2	3.1	0.8	22.2*	2.1	-3.5	14.8
Cc1cccc(C(=O)NNC(=O)c2ccco2)c1O	-2.0	1.0	-0.3	19.1*	12.9	-4.9	12.4
Cc1cc(=O)oc2cc(OCC(=O)N/N=C/c3cc([N+](=O)[O-])ccc3O)ccc12	3.8	-0.1	4.0	48.0*	7.6	-14.3	50.9*
